Source: PubChem BioAssay (several laboratories)
EP2 modulator – modulates human prostaglandin E2 receptor EP2 signaling; induction, % at 25 µM; P43116; EP2-expressing cells, cAMP HTRF FRET, PGE2 co-stimulation; hit rate 0.83% among 260,000;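 active = compounds whose cAMP rise, as percent of the full-agonist control response, exceeds 60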;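 also: rat C6 glioma line stably carrying human EP2 under a CMV promoter; the protocol text gives 20 µM as final concentration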
OX1R antag-1 – blocks the human orexin 1 receptor. O43613. hit rate 1.8% among 330,000. OX1R-expressing cells, FRET antagonist read-out. inhibition, % at 6.6 µM; in the data active = inhibition mostly above about 38%, no sharp cut-off; inactive = mostly below about 40%
EP2 antag – blocks the human prostaglandin E2 receptor EP2; inhibition, % at 25 µM; hit rate 0.52% among 260,000; P43116; C6 glioma cells expressing human EP2, cAMP TR-FRET; cells stimulated with saturating PGE2;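 active = percent inhibition above 40 after rounding to a whole number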;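 also: rat C6 glioma host cells with rolipram phosphodiesterase inhibitor present; the protocol text gives 20 µM as final concentration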
CHO parental Ca – counter-screen for OX1R antagonists: effect in parental CHO cells; parental CHO-K1, ATP-induced calcium, Fluo-8 fluorescence; inhibition, % at 5.6 µM; hit rate 0.63% among 330,000; AID 463079;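 active = inhibition above that plate's mean sample inhibition plus 3 SD, cut at about 26% in these data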
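material = parental CHO cells | also added = ATP as calcium-mobilizing challenge | dosing = single point at 5.6 µM | detection = intracellular calcium via Fluo-8 no-wash fluorescent dye | read-out = % inhibition | benchmarks = low control ATP plus DMSO, high control DMSO only | repeats = one well per compound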
GPR7 antagonist – human neuropeptides B/W receptor 1 antagonism. inhibition, % at 4.4 µM. AID 1861. GPR7-expressing cells, fluorescence antagonist assay. hit rate 1.1% among 290,000; in the data active = inhibition above about 16%, passing the limit was not always enough;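 also: cells stimulated with the agonist NPW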
Target sequence (P48145 whole entry, looked up): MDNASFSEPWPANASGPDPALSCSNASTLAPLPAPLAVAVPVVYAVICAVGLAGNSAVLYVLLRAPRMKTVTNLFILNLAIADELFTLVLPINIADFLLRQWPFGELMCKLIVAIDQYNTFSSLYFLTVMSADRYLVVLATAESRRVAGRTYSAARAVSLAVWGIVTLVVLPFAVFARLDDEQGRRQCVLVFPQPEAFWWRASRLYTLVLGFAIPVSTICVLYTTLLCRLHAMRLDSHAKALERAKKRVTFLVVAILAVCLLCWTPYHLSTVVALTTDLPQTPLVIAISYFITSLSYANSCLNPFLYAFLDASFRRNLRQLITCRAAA
OX1R antag-2 – human HCRTR1 antagonism; hit rate 0.43% among 330,000; CHO/OX1R cells, Fluo-8 calcium fluorescence, orexin A; inhibition, % at 5 µM; O43613;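 active = inhibition above its plate's threshold, mean inhibition of all tested compounds on the plate plus 3 SD, cut at about 37% in these data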
Each line names hits and unclear results; the compound was inactive in the other large screens. Most compounds without a hit are left out; they make up all but 3.7% or so of the library.

CC1(C)OC(=O)N(c2ccccc2)C12C=Cc1cc(Br)ccc1O2 (centres undefined)	CHO parental Ca 36.2
COc1ccc(Cn2c(=O)[nH]c3cc(C(=O)N4CCN(Cc5ccccc5)CC4)ccc3c2=O)cc1	none
O=C(CSc1oc(-c2ccccc2)nc1S(=O)(=O)c1ccccc1)NCC1CCCO1 (centres undefined)	none (no result: EP2 modulator, EP2 antag)
CCOC(=O)COc1cc(N)c(Cl)cc1Cl	none
NS(=O)(=O)c1ccc(CCNC(=O)CSc2nc3ccsc3c(=O)n2C2CC2)cc1	none
CCCCC[C@H](O)/C=C/C1=C(CCCCCCC(=O)O)C(=O)CC1	EP2 modulator 89
O=C(C1=COCCO1)N1CCN(S(=O)(=O)c2cccc(F)c2)CC1	none (no result: EP2 modulator, EP2 antag, GPR7 antagonist)
CCCn1c(-c2cccs2)nc2nc3ccccc3nc21	OX1R antag-1 63.6
Cc1cccc(-c2noc(CN(C(=O)C(c3ccccc3)c3ccccc3)C(C)C)n2)c1	OX1R antag-1 43, CHO parental Ca 69
CCOC(=O)c1c(NC(=O)C(C)N2CCN(C(=O)c3ccco3)CC2)sc2c1CCCC2 (centres undefined)	CHO parental Ca 60, OX1R antag-2 66 (no result: EP2 antag)
O=C(c1c[nH]c2ccccc12)N1CCN(Cc2ccccc2)CC1	GPR7 antagonist 18
CCOC(=O)c1c(NC(C)=O)sc2c1CC(C)CC2 (centres undefined)	EP2 modulator 79.8 (no result: OX1R antag-1, CHO parental Ca, GPR7 antagonist, OX1R antag-2)
O=C(NC1CCCC1)c1ccc2c(c1)S(=O)(=O)c1ccccc1C2=O	OX1R antag-1 65 (no result: EP2 modulator, GPR7 antagonist)
Cc1ccccc1C(=O)Nc1cccc(-c2cn3ccccc3n2)c1	OX1R antag-1 72.5
Cc1cc(C)c2[nH]c(=O)c(C(c3nnnn3Cc3ccc(F)cc3)N3CCCCCC3)cc2c1 (centres undefined)	EP2 modulator 68.7 (no result: OX1R antag-1, CHO parental Ca, GPR7 antagonist, OX1R antag-2)
COc1ccc(C(=O)N2CCN(c3ccc(C)c(C)c3)CC2)cc1OC	GPR7 antagonist 20 (no result: EP2 antag)
CCOC(=O)c1c(-c2ccc(OCC)cc2)csc1NC(C)=O	EP2 modulator 64 (no result: OX1R antag-1, CHO parental Ca, GPR7 antagonist, OX1R antag-2)
Cc1ccc2c(c1)c(C)c(C)n2CC(O)Cn1nnc2ccccc21 (centres undefined)	OX1R antag-1 63
CC(=O)Nc1ccc(NC(=O)COC(=O)c2ccc([N+](=O)[O-])o2)cc1	OX1R antag-1 36.6 (no result: EP2 modulator, EP2 antag, GPR7 antagonist)
CCOC(=O)c1c(NC(=O)C2C3C=CC(C3)C2C(=O)O)sc2c1CCC(C)C2 (centres undefined)	none
Cc1cc2ccc(OC(=O)c3ccc(N=C(N)N)cc3)cc2oc1=O	EP2 antag 116 (no result: OX1R antag-1, CHO parental Ca, GPR7 antagonist, OX1R antag-2)
NC(N)=N/N=C/c1ccc(OCc2ccccc2)cc1	none
Cc1cc(N/N=C\c2ccccc2)nc(-c2ccccc2O)n1	none
COc1ccc(-c2ccnc3cc(C(=O)O)nn23)cc1	OX1R antag-1 57
C(#Cc1ccccc1)C[N+]1(CC#Cc2cccc3ccccc23)CCOCC1	none (no result: OX1R antag-1, CHO parental Ca, OX1R antag-2)
Cc1cc(C)n2nc(SCC(=O)Nc3ccc(S(=O)(=O)N(C)C)cc3)nc2n1	none (no result: EP2 modulator, EP2 antag, GPR7 antagonist)
Clc1ccc(C[n+]2cc(-c3ccccc3)n3c2CCCCC3)c(Cl)c1	GPR7 antagonist 28.9
CCc1ccc(S(=O)(=O)/N=C2/C=C(Sc3ncn[nH]3)C(=O)c3ccccc32)cc1	OX1R antag-1 67.5, EP2 antag 61.0
c1cncc(-c2nc(NCCCN3CCOCC3)c3c4c(sc3n2)CCC4)c1	none
CCc1cc2cc3c(cc2nc1SCC(=O)NCc1ccc(OC)cc1)OCCO3	none (no result: OX1R antag-1, CHO parental Ca, GPR7 antagonist, OX1R antag-2)
CC(C)(C)c1ccc(O)c(CN(Cc2cc(C(C)(C)C)ccc2O)C2CCCCC2)c1	EP2 antag 64 (no result: OX1R antag-1, CHO parental Ca, GPR7 antagonist, OX1R antag-2)
c1ccc(-c2nnnn2-c2ccccc2)cc1	none (no result: EP2 modulator, OX1R antag-1, EP2 antag, CHO parental Ca, OX1R antag-2)
O=[N+]([O-])c1ccccc1N/N=C\c1ccccc1Cl	none
COc1cc(C#Cc2c(C=O)n(C)c3ccccc23)cc(OC)c1	none (no result: EP2 modulator, EP2 antag, GPR7 antagonist)
CO/N=C\C(=N\Nc1ccc(OC)cc1)C(=O)c1ccccc1	EP2 modulator 62
COC(=O)c1ccc(-c2ccco2)n1Cc1cc(C)ccc1C	EP2 modulator 62.3
CCOC(=O)CS(=O)(=O)c1nc(-c2ccccc2)cc(C(F)(F)F)n1	GPR7 antagonist 38.6
COc1ccc(C(=O)c2nccc3cc(OC)c(OC)cc23)cc1OC	OX1R antag-1 69 (no result: EP2 modulator, EP2 antag, GPR7 antagonist)
Cc1ccc(S(=O)(=O)N(C(=O)c2ccncc2)c2ccc3oc4c(c3c2)CCCC4)cc1[N+](=O)[O-]	none
CCCNC(=O)c1onc(CSc2ccc(Cl)cc2)c1C(=O)NCCC(C)C	none (no result: EP2 modulator, GPR7 antagonist)
Cc1nnc(NC(=O)C(C)Oc2ccc3c(C)cc(=O)oc3c2)s1 (centres undefined)	none
